Data published in ChEMBL document CHEMBL4138140, “Discovery of Mechanism-Based Inactivators for Human Pancreatic Carboxypeptidase A from a Focused Synthetic Library” (ACS Med Chem Lett, 2017).

How the values were obtained:
Carboxypeptidase A1 [1] = target: T1, Carboxypeptidase A1 (Bos taurus, UniProt P00730); experiment: Inhibition of bovine carboxypeptidase A using N-(4-methoxyphenylazoformyl)-Phe-OH as substrate preincubated for 2 mins followed by susbtrate addition measured for 15 mins at 30 secs interval
T1 sequence (P00730 whole entry): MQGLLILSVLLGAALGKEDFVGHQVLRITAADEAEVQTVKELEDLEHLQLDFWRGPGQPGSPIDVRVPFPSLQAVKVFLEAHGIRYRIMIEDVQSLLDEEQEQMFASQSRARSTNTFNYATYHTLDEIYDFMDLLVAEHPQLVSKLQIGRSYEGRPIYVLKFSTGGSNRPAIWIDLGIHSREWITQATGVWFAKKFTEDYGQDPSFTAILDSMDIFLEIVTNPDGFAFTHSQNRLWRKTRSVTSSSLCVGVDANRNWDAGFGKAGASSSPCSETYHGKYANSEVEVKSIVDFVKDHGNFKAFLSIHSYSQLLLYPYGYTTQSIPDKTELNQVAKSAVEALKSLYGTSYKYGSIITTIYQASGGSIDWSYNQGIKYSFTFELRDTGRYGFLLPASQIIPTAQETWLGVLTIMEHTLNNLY
Procedure, shortened: (§1)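 Compound was pre-incubated with enzyme before the activity assay, either briefly (2 min) or long (3 h), to test for time-dependent inhibition.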

Carboxypeptidase A1 [2] = target: T1, Carboxypeptidase A1; experiment: Inhibition of bovine carboxypeptidase A using N-(4-methoxyphenylazoformyl)-Phe-OH as substrate preincubated for 3 hrs followed by susbtrate addition measured for 15 mins at 30 secs interval; procedure, shortened: as §1
[3] = target: T2, Carboxypeptidase A1 (Homo sapiens) (UniProt P15085); experiment: (§2) Irreversible inhibition of recombinant human carboxypeptidase A1 expressed in Pichia pastoris using N-(4-methoxyphenylazoformyl)-Phe-OH as substrate measured for 600 secs by double reciprocal plot analysis
T2 sequence (whole entry): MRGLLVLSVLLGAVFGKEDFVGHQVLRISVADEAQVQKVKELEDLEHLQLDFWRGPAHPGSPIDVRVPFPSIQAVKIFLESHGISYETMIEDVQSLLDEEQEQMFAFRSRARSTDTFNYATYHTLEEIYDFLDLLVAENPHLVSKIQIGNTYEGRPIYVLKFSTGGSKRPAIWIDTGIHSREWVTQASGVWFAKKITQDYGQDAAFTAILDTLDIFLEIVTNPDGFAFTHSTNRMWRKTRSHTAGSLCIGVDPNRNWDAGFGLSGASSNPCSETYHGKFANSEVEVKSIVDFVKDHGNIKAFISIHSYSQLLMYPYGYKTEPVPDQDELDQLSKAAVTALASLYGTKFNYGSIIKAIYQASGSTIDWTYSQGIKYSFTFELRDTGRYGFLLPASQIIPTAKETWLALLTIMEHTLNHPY

Carboxypeptidase A1 [4] = target: T3, Carboxypeptidase A1 (Homo sapiens, UniProt P15085); experiment: as §2; conditions: read-out: Ki(app)
T3 sequence (P15085 whole entry): T2 sequence (whole entry)

Row | SMILES | IC50 (Carboxypeptidase A1 [1]) [µM] | IC50 (Carboxypeptidase A1 [2]) [nM] | Kinact [3] [min⁻¹] | Ki (Carboxypeptidase A1 [4]) [µM]
1 | CCC[C@H](C(=O)O)[C@@H]1CO1 (racemic) | 115 | 1130 | – | –
2 | CC(C)C[C@H](C(=O)O)[C@H]1CS1 (racemic) | – | 31900 | – | –
3 | O=C(O)[C@@H](CC1CCC1)[C@@H]1CO1 (racemic) | 57.9 | 1130 | – | –
4 | CC(C)C[C@H](C(=O)O)[C@H]1CO1 (racemic) | – | 570 | – | –
5 | O=C(O)[C@@H](Cc1ccc(I)cc1)[C@@H]1CO1 (racemic) | 48.3 | 1040 | 0.6 | 413
6 | O=C(O)[C@@H](CCc1ccccc1)[C@@H]1CS1 (racemic) | – | 16400 | – | –
7 | O=C(O)[C@@H](CC1CC1)[C@H]1CS1 (racemic) | 174 | 1800 | – | –
8 | CC(C)C[C@H](C(=O)O)[C@@H]1CS1 (racemic) | 14 | 260 | 0.52 | 56
9 | O=C(O)[C@@H](Cc1ccc(F)cc1)[C@@H]1CO1 (racemic) | 21.9 | 510 | 0.71 | 238
10 | O=C(O)[C@@H](CC1CCC1)[C@H]1CS1 (racemic) | 60 | 970 | – | –
11 | CCC[C@H](C(=O)O)[C@@H]1CS1 (racemic) | 31.9 | 600 | 0.82 | 294
12 | O=C(O)[C@@H](Cc1ccc(I)cc1)[C@H]1CS1 (racemic) | 46.3 | 960 | 0.69 | 289
13 | CC(C)C[C@H](C(=O)O)[C@@H]1CO1 (racemic) | – | 33100 | – | –
14 | O=C(O)[C@@H](CCc1ccccc1)[C@@H]1CO1 (racemic) | – | 8250 | – | –
15 | O=C(O)[C@@H](Cc1ccc(F)cc1)[C@H]1CS1 (racemic) | 18.7 | 470 | 0.47 | 60.4
16 | O=C(O)[C@@H](CC1CC1)[C@@H]1CO1 (racemic) | 276 | 11200 | – | –
